Calls of active or inactive are those of the source. The calls are words filed in the database; no cut-off is given here.
Tests used:
[1] = Antioxidant activity assessed as ABTS radical scavenging activity; format: functional
In short: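 ABTS radical cation generated from ABTS (150 μM) with H2O2 (75 μM) and HRP (0.25 μM) in citrate-phosphate pH 4.5, diluted in 5 mM PBS pH 7.4 to A734 0.70, pre-warmed 30 °C. Compounds in PBS (50 μM stock) at four concentrations within the Trolox dose-response range, triplicates; A734 read 1 min after mixing; TEAC derived from Trolox curve.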

[2] = test system: SK-MEL-28; experiment: Down regulation of methyltetrahydrofolate reductase mRNA expression in human SkMel28 cells at 20 uM after 24 hrs; format: functional, cell-based
In short: (§1)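 SkMel-28 cells treated and mRNA quantified by SYBR Green real-time PCR (95 °C 15 min; 40-50 cycles 94 °C 30 s, 55 °C 30 s, 72 °C 1 min), triplicate reactions, at least two independent experiments; melting-curve specificity check; expression relative to normal human epidermal melanocytes.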

[3] = target: T1, Dihydrofolate reductase (Homo sapiens) (UniProt P00374); experiment: Dissociation constant for binding to free human recombinant DHFR by fluorescence titration
T1 sequence (whole entry): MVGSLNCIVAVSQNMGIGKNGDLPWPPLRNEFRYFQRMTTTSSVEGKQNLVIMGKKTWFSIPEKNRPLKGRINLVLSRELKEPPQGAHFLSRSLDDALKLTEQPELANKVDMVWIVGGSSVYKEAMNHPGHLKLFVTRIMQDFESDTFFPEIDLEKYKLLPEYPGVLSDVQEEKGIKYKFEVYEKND

[4] = test system: SK-MEL-28; experiment: Down regulation of thymidylate synthase mRNA expression in human SkMel28 cells at 20 uM after 24 hrs; format: functional, cell-based; in short: as §1
[5] = test system: MCF7; experiment: Antiproliferative activity against human MCF7 cells after 6 days by MTT assay; format: functional, cell-based; conditions: MCF7, 144 h
In short: (§2)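 ATCC lines kept in medium with 10% FCS and antibiotics; plated at 1000 cells/well, grown to 50-60% confluence, then exposed for 6 days. Viability by MTT, formazan read at 570 nm; IC50 derived.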

[6] = test system: Caco-2; experiment: Antiproliferative activity against human Caco-2 cells after 6 days by MTT assay; format: functional, cell-based; conditions: Caco-2, 144 h; in short: as §2
[7] = test system: SK-MEL-28; experiment: Down regulation of DHFR mRNA expression in human SkMel28 cells at 20 uM after 24 hrs; format: functional, cell-based; in short: as §1
[8] = test system: Caco-2; experiment: Growth inhibition of human Caco-2 cells at 25 uM after 6 days; format: functional, cell-based
In short: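 Caco-2 cells treated 6 days with 25 μM compound; MTT viability expressed as percent of untreated control (100%); mean of three independent experiments ± SD.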

[9] = Antiproliferative activity against human H1264 cells after 6 days by MTT assay; format: functional, cell-based; conditions: H1264, 144 h; in short: as §2
[10] = test system: SK-MEL-28; experiment: Growth inhibition of human SkMel28 cells at 20 uM after 6 days; format: functional, cell-based
[11] = test system: SK-MEL-28; experiment: Antiproliferative activity against human SkMel28 cells after 6 days by MTT assay; format: functional, cell-based; conditions: SK-MEL-28, 144 h; in short: as §2
[12] = Stability in human HT29 cells assessed as half life; format: ADME, cell-based; conditions: HT-29 cells
[13] = Prooxidant activity assessed as enhancement of NADPH oxidation at 50 uM; format: functional
In short: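 Rate of NADPH (0.1 mM) oxidation measured with 50 μM catechin in sodium-phosphate buffer, pH 7.4, 37 °C. Read-out is the fall in NADPH absorbance at 340 nm. Runs were done with and without bovine liver SOD at 10 μg/mL.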

[14] = target: T1, Dihydrofolate reductase (Homo sapiens); experiment: Inhibition of human recombinant DHFR at 100 uM
In short: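 Recombinant human DHFR activity at 25 °C followed as drop in NADPH/DHF absorbance at 340 nm in Mes 0.025 M, sodium acetate 0.025 M, Tris 0.05 M, NaCl 0.1 M, pH 7.4, with 1 mM ascorbic acid; reaction started with enzyme; compounds at 100 μM; activity relative to no-compound control, mean of five experiments.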

Compound	Activity [1] [mM]	Kd [3] [nM]	Activity [8]	Activity [13]	Activity [14]	further results
VITAMIN E	1	–	–	–	–	–
COc1cc(C(=O)O[C@@H]2Cc3c(O)cc(O)cc3O[C@@H]2c2ccc(O)c(O)c2)cc(OC)c1OC	1.9	2100	Active	–	–	Activity [2]: Active; Activity [4]: Active; IC50 [5]: 80000 nM; IC50 [6]: 33000 nM; Activity [7]: Active; IC50 [9]: 18000 nM; Activity [10]: Active; IC50 [11]: 2900 nM
O=C(O[C@@H]1Cc2c(O)cc(O)cc2O[C@@H]1c1cc(O)c(O)c(O)c1)c1cc(O)c(O)c(O)c1 [EPIGALOCATECHIN GALLATE]	4.8	920	Active	Active	–	half-life [12]: < 2 h
Oc1cc(O)c2c(c1)O[C@H](c1ccc(O)c(O)c1)[C@H](O)C2	–	–	–	–	inactive	–
O=C(O[C@@H]1Cc2c(O)cc(O)cc2O[C@@H]1c1ccc(O)c(O)c1)c1cc(O)c(O)c(O)c1	4.9	1780	Active	–	–	–
Oc1cc(O)c2c(c1)O[C@H](c1cc(O)c(O)c(O)c1)[C@H](O)C2	–	–	–	Active	inactive	–

Source: ChEMBL document CHEMBL1142382, “Synthesis and biological activity of a 3,4,5-trimethoxybenzoyl ester analogue of epicatechin-3-gallate” (J Med Chem, 2008)
